ChEMBL document CHEMBL4043192, “The discovery of IDX21437: Design, synthesis and antiviral evaluation of 2'-α-chloro-2'-β-C-methyl branched uridine pronucleotides as potent liver-targeted HCV polymerase inhibitors” (Bioorg Med Chem Lett, 2017)
pEC50, pIC50: −log10 of the molar value.

Key:
Hepatitis C virus = assay: Antiviral activity against HCV genotype 1b Con1 expressing NS3 protease infected in human Huh-7 cells assessed as reduction in viral RNA replication after 72 hrs by luciferase reporter gene assay; type: functional, cell-based, Hepacivirus hominis; conditions: genotype 1b Con1, Huh-7, 72 h
[1] = Selectivity index, ratio of CC50 for human Huh-7 cells to EC50 for HCV genotype 1b Con1 expressing NS3 protease
Summary of the method: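 Selectivity index = CC50/EC50. EC50 from a luciferase-read Con1 subgenomic replicon assay in Huh-7 (GS4.1) cells.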

Liver = assay: Dose normalized AUC (0 to 24 hrs) in mouse liver assessed as 2'-C-MeUTP level at 10 mg/kg, po administered as single dose; type: ADME, organism-based; conditions: in vivo
Summary of the method: (§1)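 Mice given a single oral 10 mg/kg dose. Triphosphate measured in liver and parent nucleoside in plasma. AUC expressed as dose-normalized AUC (AUC per mg/kg).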

Plasma = assay: Dose normalized AUC (0 to 24 hrs) in mouse plasma assessed as 2'-C-MeU level at 10 mg/kg, po administered as single dose; type: ADME, organism-based; conditions: in vivo; summary of the method: as §1
[2] = Cytotoxicity against human HuH7 cells assessed as reduction in cell viability; type: cell-based, Huh-7
[3] = Inhibition of wild-type HCV genotype 1b NS5B RNA dependent RNA polymerase; design: species or system Hepatitis C virus subtype 1b
Summary of the method: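 Biochemical assay using wild-type genotype 1b HCV NS5B polymerase. IC50 was derived from percent inhibition versus concentration data.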

Row | pIC50 [3] | Structure (SMILES) | pEC50 (Hepatitis C virus) | Ratio CC50/EC50 [1] | AUC/dose (Liver) | AUC/dose (Plasma) | CC50 [2]
1 | – | CCCCOC(=O)[C@@H](C)N[P@@](=O)(OC[C@H]1O[C@@H](n2ccc(=O)[nH]c2=O)[C@](C)(Cl)[C@@H]1O)Oc1ccccc1 | 5.66 | >46 | 8400 pmol·h/g | 1700 pmol·h/mL | –
2 | – | C[C@@]1(F)[C@H](O)[C@@H](CO)O[C@H]1n1ccc(=O)[nH]c1=O | 4.30 | – | – | – | > 100 µM
3 | – | CCOC(=O)[C@@H](CC(C)C)N[P@@](=O)(OC[C@H]1O[C@@H](n2ccc(=O)[nH]c2=O)[C@](C)(Cl)[C@@H]1O)Oc1ccccc1 | 4.43 | >3 | – | – | –
4 | – | C[C@H](N[P@](=O)(OC[C@H]1O[C@@H](n2ccc(=O)[nH]c2=O)[C@](C)(Cl)[C@@H]1O)Oc1ccccc1)C(=O)OCc1ccccc1 | 7.15 | >1408 | 850 pmol·h/g | 2500 pmol·h/mL | –
5 | – | C[C@H](N[P@@](=O)(OC[C@H]1O[C@@H](n2ccc(=O)[nH]c2=O)[C@](C)(Cl)[C@@H]1O)Oc1ccccc1)C(=O)OCc1ccccc1 | 6.73 | >541 | 1200 pmol·h/g | 1900 pmol·h/mL | –
6 | – | CCCCOC(=O)[C@@H](C)N[P@](=O)(OC[C@H]1O[C@@H](n2ccc(=O)[nH]c2=O)[C@](C)(Cl)[C@@H]1O)Oc1ccccc1 | 6.28 | >189 | 7200 pmol·h/g | 1700 pmol·h/mL | –
7 | – | CC(C)OC(=O)[C@@H](N[P@](=O)(OC[C@H]1O[C@@H](n2ccc(=O)[nH]c2=O)[C@](C)(Cl)[C@@H]1O)Oc1ccccc1)C(C)C | < 4.00 | >1 | – | – | –
8 | – | CCOC(=O)[C@@H](CC(C)C)N[P@](=O)(OC[C@H]1O[C@@H](n2ccc(=O)[nH]c2=O)[C@](C)(Cl)[C@@H]1O)Oc1ccccc1 | < 4.00 | >1 | – | – | –
9 | – | CC(C)OC(=O)[C@H](C)NP(=O)(N[C@@H](C)C(=O)OC(C)C)OC[C@H]1O[C@@H](n2ccc(=O)[nH]c2=O)[C@](C)(Cl)[C@@H]1O | 4.92 | >8 | – | – | –
10 | – | CC(C)OC(=O)[C@@H](C)N[P@](=O)(OC[C@H]1O[C@@H](n2ccc(=O)[nH]c2=O)[C@](C)(Cl)[C@@H]1O)Oc1ccccc1 | 5.02 | >10 | 3750 pmol·h/g | 1050 pmol·h/mL | –
11 | – | CC(C)(CO)C(=O)SCCO[P@@](=O)(NCc1ccccc1)OC[C@H]1O[C@@H](n2ccc(=O)[nH]c2=O)[C@](C)(Cl)[C@@H]1O | 5.40 | >25 | 150 pmol·h/g | 930 pmol·h/mL | –
12 | – | CC(C)OC(=O)[C@H](C)N[P@@](=O)(OC[C@H]1O[C@@H](n2ccc(=O)[nH]c2=O)[C@](C)(Cl)[C@@H]1O)Oc1ccccc1 | 6.02 | >105 | 840 pmol·h/g | 970 pmol·h/mL | –
13 | – | CC(C)OC(=O)[C@H](C)N[P@](=O)(OC[C@H]1O[C@@H](n2ccc(=O)[nH]c2=O)[C@](C)(Cl)[C@@H]1O)Oc1ccccc1 | 6.80 | >633 | 560 pmol·h/g | 1300 pmol·h/mL | –
14 | – | CCOC(=O)[C@H](C)N[P@@](=O)(OC[C@H]1O[C@@H](n2ccc(=O)[nH]c2=O)[C@](C)(Cl)[C@@H]1O)Oc1ccccc1 | 6.07 | >118 | 840 pmol·h/g | 1100 pmol·h/mL | –
15 | – | CCOC(=O)[C@@H](C)N[P@@](=O)(OC[C@H]1O[C@@H](n2ccc(=O)[nH]c2=O)[C@](C)(Cl)[C@@H]1O)Oc1ccccc1 | 5.09 | >12 | – | – | –
16 | – | CC(C)OC(=O)[C@H](C)N[P@@]1(=O)OC[C@H]2O[C@@H](n3ccc(=O)[nH]c3=O)[C@](C)(Cl)[C@@H]2O1 | 5.40 | >25 | 520 pmol·h/g | 1100 pmol·h/mL | –
17 | – | CCOC(=O)NCC(C)(C)C(=O)SCCO[P@@](=O)(NCc1ccccc1)OC[C@H]1O[C@@H](n2ccc(=O)[nH]c2=O)[C@](C)(Cl)[C@@H]1O | 5.94 | >86 | – | – | –
18 | – | CC(C)(CO)C(=O)SCCO[P@@]1(=O)OC[C@H]2O[C@@H](n3ccc(=O)[nH]c3=O)[C@](C)(Cl)[C@@H]2O1 | 6.38 | >240 | 3600 pmol·h/g | 710 pmol·h/mL | –
19 | – | CC(C)OC(=O)[C@H](C)N[P@]1(=O)OC[C@H]2O[C@@H](n3ccc(=O)[nH]c3=O)[C@](C)(Cl)[C@@H]2O1 | 6.29 | >197 | 21 pmol·h/g | 570 pmol·h/mL | –
20 | – | C[C@@H](N[P@](=O)(OC[C@H]1O[C@@H](n2ccc(=O)[nH]c2=O)[C@](C)(Cl)[C@@H]1O)Oc1ccccc1)C(=O)OCc1ccccc1 | 6.09 | >122 | 6900 pmol·h/g | 1700 pmol·h/mL | –

Row | pIC50 [3] | Structure (SMILES) | pEC50 (Hepatitis C virus) | Ratio CC50/EC50 [1] | AUC/dose (Liver) | AUC/dose (Plasma) | CC50 [2]
21 | – | CC(C)OC(=O)[C@H](C)N[P@@](=O)(OC[C@H]1O[C@@H](n2ccc(=O)[nH]c2=O)[C@](C)(F)[C@@H]1O)Oc1ccccc1 | 5.68 | >48 | 310 pmol·h/g | 320 pmol·h/mL | –
22 | – | CC(C)(CO)C(=O)SCCO[P@](=O)(NCc1ccccc1)OC[C@H]1O[C@@H](n2ccc(=O)[nH]c2=O)[C@](C)(Cl)[C@@H]1O | 5.44 | >28 | 96 pmol·h/g | 590 pmol·h/mL | –
23 | – | CCOC(=O)[C@H](C)N[P@](=O)(OC[C@H]1O[C@@H](n2ccc(=O)[nH]c2=O)[C@](C)(Cl)[C@@H]1O)Oc1ccccc1 | 6.59 | >389 | 400 pmol·h/g | 1100 pmol·h/mL | –
24 | – | CC(C)C[C@H](N[P@@](=O)(OC[C@H]1O[C@@H](n2ccc(=O)[nH]c2=O)[C@](C)(Cl)[C@@H]1O)Oc1ccccc1)C(=O)OC(C)C | 4.90 | >8 | – | – | –
25 | – | CCOC(=O)[C@@H](C)N[P@](=O)(OC[C@H]1O[C@@H](n2ccc(=O)[nH]c2=O)[C@](C)(Cl)[C@@H]1O)Oc1ccccc1 | 5.59 | >39 | – | – | –
26 | – | CC(C)(CO)C(=O)SCCOP1(=O)OC[C@H]2O[C@@H](n3ccc(=O)[nH]c3=O)[C@](C)(Cl)[C@@H]2O1 (single isomer, unassigned) | 6.61 | >403 | 5000 pmol·h/g | 1300 pmol·h/mL | –
27 | – | CCOC(=O)NCC(C)(C)C(=O)SCCOP1(=O)OC[C@H]2O[C@@H](n3ccc(=O)[nH]c3=O)[C@](C)(Cl)[C@@H]2O1 (single isomer, unassigned; 27a) | 6.45 | >285 | – | – | –
28 | – | CCOC(=O)[C@H](CC(C)C)N[P@@](=O)(OC[C@H]1O[C@@H](n2ccc(=O)[nH]c2=O)[C@](C)(Cl)[C@@H]1O)Oc1ccccc1 | 5.60 | >40 | 220 pmol·h/g | 940 pmol·h/mL | –
29 | – | CC(C)OC(=O)[C@@H](C)N[P@]1(=O)OC[C@H]2O[C@@H](n3ccc(=O)[nH]c3=O)[C@](C)(Cl)[C@@H]2O1 | 4.37 | >2 | 7500 pmol·h/g | 910 pmol·h/mL | –
30 | – | CC(C)C[C@H](N[P@](=O)(OC[C@H]1O[C@@H](n2ccc(=O)[nH]c2=O)[C@](C)(Cl)[C@@H]1O)Oc1ccccc1)C(=O)OC(C)C | 5.96 | >90 | – | – | –
31 | – | CCOC(=O)NCC(C)(C)C(=O)SCCOP1(=O)OC[C@H]2O[C@@H](n3ccc(=O)[nH]c3=O)[C@](C)(Cl)[C@@H]2O1 (single isomer, unassigned; 27b) | 7.14 | >1370 | 3300 pmol·h/g | – | –
32 | – | CC(C)OC(=O)[C@@H](C)N[P@@]1(=O)OC[C@H]2O[C@@H](n3ccc(=O)[nH]c3=O)[C@](C)(Cl)[C@@H]2O1 | 4.50 | >3 | 2400 pmol·h/g | 770 pmol·h/mL | –
33 | – | CC(C)OC(=O)[C@@H](C)NP(=O)(N[C@H](C)C(=O)OC(C)C)OC[C@H]1O[C@@H](n2ccc(=O)[nH]c2=O)[C@](C)(Cl)[C@@H]1O | < 4.00 | >1 | 490 pmol·h/g | 210 pmol·h/mL | –
34 | – | CCOC(=O)[C@H](CC(C)C)N[P@](=O)(OC[C@H]1O[C@@H](n2ccc(=O)[nH]c2=O)[C@](C)(Cl)[C@@H]1O)Oc1ccccc1 | 6.54 | >344 | 270 pmol·h/g | 2100 pmol·h/mL | –
35 | 7.09 | C[C@@]1(O)[C@H](O)[C@@H](COP(=O)(O)OP(=O)(O)OP(=O)(O)O)O[C@H]1n1ccc(=O)[nH]c1=O | – | – | – | – | –
36 | – | CC(C)(CO)C(=O)SCCOP(=O)(NCc1ccccc1)OC[C@H]1O[C@@H](n2cnc3c(=O)[nH]c(N)nc32)[C@](C)(O)[C@@H]1O (stereo partly specified) | 6.69 | >370 | 275 pmol·h/g | 45 pmol·h/mL | –
37 | – | C[C@@H](N[P@@](=O)(OC[C@H]1O[C@@H](n2ccc(=O)[nH]c2=O)[C@](C)(Cl)[C@@H]1O)Oc1ccccc1)C(=O)OCc1ccccc1 | 5.37 | >23 | 5600 pmol·h/g | 1400 pmol·h/mL | –
38 | – | CCOC(=O)NCC(C)(C)C(=O)SCCO[P@](=O)(NCc1ccccc1)OC[C@H]1O[C@@H](n2ccc(=O)[nH]c2=O)[C@](C)(Cl)[C@@H]1O | 5.90 | >79 | – | – | –
39 | – | CC(C)OC(=O)[C@@H](N[P@@](=O)(OC[C@H]1O[C@@H](n2ccc(=O)[nH]c2=O)[C@](C)(Cl)[C@@H]1O)Oc1ccccc1)C(C)C | < 4.00 | >1 | – | – | –
